# Measurements as given in ChEMBL document CHEMBL1148755, “Structural analogues of smoothened intracellular loops as potent inhibitors of Hedgehog pathway and cancer cell growth” (J Med Chem, 2007).
# Peptide text beside a SMILES is read from it. * marks the point of attachment. Palmitoyl = CCCCCCCCCCCCCCCC(=O)*; Myristoyl = CCCCCCCCCCCCCC(=O)*
# Test system: SK-MEL-2
# Test: Growth inhibition of SK-Mel2 melanoma cells after 48 hrs by MTT assay
# Format: functional, cell-based, Homo sapiens
# Settings: Homo sapiens, SK-MEL-2, 48 h
# In short: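 Cells seeded at 200-400 per well in DMEM with 10% FBS and left to attach for 24 h. The next day, inhibitor in medium at 2× was added in an equal volume, and cells were incubated 48 h in a CO2 incubator. Reference plates were read at time of addition for T0 density. MTT staining was read as absorbance at 544 nm and compared with untreated control cells.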
row,Molecule,IC50 [nM]
1,CCCCCCCCCCCCCCCC(=O)NCCCC[C@H](NC(=O)[C@H](Cc1ccc(O)cc1)NC(=O)[C@H](CO)NC(=O)[C@@H](NC(=O)[C@H](CCCCN)NC(=O)CNC(=O)[C@H](CO)NC(=O)[C@H](CC(C)C)NC(=O)[C@@H]1CCCN1C(=O)[C@H](CCC(N)=O)NC(=O)[C@H](Cc1ccc(O)cc1)NC(=O)[C@@H](NC(=O)[C@@H](NC(=O)CNC(=O)[C@H](CC(C)C)NC(=O)[C@H](C)NC(=O)[C@H](CCCCN)NC(=O)[C@H](Cc1ccccc1)NC(=O)[C@H](CO)NC(=O)[C@@H](NC(=O)[C@H](Cc1cnc[nH]1)NC(=O)[C@H](Cc1c[nH]c2ccccc12)NC(=O)[C@H](C)NC(=O)[C@H](Cc1ccc(O)cc1)NC(C)=O)[C@@H](C)O)[C@@H](C)O)[C@@H](C)O)[C@@H](C)O)C(=O)O (Ac-YAWHTSFKALGTTYQPLSGKTSYK(Palmitoyl)-OH),1000
2,CCCCCCCCCCCCCCCC(=O)N[C@@H](CC(C)C)C(=O)N[C@H](C(=O)N[C@@H](Cc1ccc(O)cc1)C(=O)N[C@@H](C)C(=O)N[C@@H](Cc1c[nH]c2ccccc12)C(=O)N[C@@H](Cc1cnc[nH]1)C(=O)N[C@H](C(=O)N[C@@H](CO)C(=O)N[C@@H](Cc1ccccc1)C(=O)N[C@@H](CCCCN)C(=O)N[C@@H](C)C(=O)N[C@@H](CC(C)C)C(=O)NCC(=O)N[C@H](C(=O)N[C@H](C(=O)N[C@@H](Cc1ccc(O)cc1)C(=O)N[C@@H](CCC(N)=O)C(=O)N1CCC[C@H]1C(=O)O)[C@@H](C)O)[C@@H](C)O)[C@@H](C)O)[C@@H](C)O (Palmitoyl-LTYAWHTSFKALGTTYQP-OH),300
3,CCCCCCCCCCCCCCCC(=O)N[C@@H](CCCNC(=N)N)C(=O)NCC(=O)N[C@H](C(=O)N[C@@H](CCSC)C(=O)N[C@H](C(=O)N[C@@H](CC(C)C)C(=O)N[C@@H](Cc1ccccc1)C(=O)N[C@@H](CO)C(=O)N[C@H](C(=O)N[C@@H](CCCCN)C(=O)N[C@@H](CO)C(=O)N[C@@H](CC(N)=O)C(=O)N[C@@H](Cc1c[nH]cn1)C(=O)N1CCC[C@H]1C(=O)NCC(=O)N[C@@H](CC(C)C)C(=O)N[C@@H](CC(C)C)C(=O)N[C@@H](CO)C(=O)O)[C@@H](C)CC)[C@@H](C)O)C(C)C (Palmitoyl-RGVMTLFSIKSNHPGLLS-OH),500
4,Ac-TYAWHTSFKA-OH,2800
5,CCCCCCCCCCCCCCCC(=O)N[C@@H](CC(C)C)C(=O)N[C@H](C(=O)N[C@@H](Cc1ccc(O)cc1)C(=O)N[C@@H](C)C(=O)N[C@@H](Cc1c[nH]c2ccccc12)C(=O)N[C@@H](Cc1cnc[nH]1)C(=O)N[C@H](C(=O)N[C@@H](CO)C(=O)N[C@@H](Cc1ccccc1)C(=O)N[C@@H](CCCCN)C(=O)N[C@@H](C)C(=O)N[C@@H](CC(C)C)C(=O)NCC(=O)N[C@H](C(=O)N[C@H](C(=O)N[C@@H](Cc1ccc(O)cc1)C(=O)N[C@@H](CCC(N)=O)C(=O)N1CCC[C@H]1C(=O)N[C@@H](CC(C)C)C(=O)N[C@@H](CO)C(=O)NCC(=O)O)[C@@H](C)O)[C@@H](C)O)[C@@H](C)O)[C@@H](C)O (Palmitoyl-LTYAWHTSFKALGTTYQPLSG-OH),1400
6,CCCCCCCCCCCCCCCC(=O)N[C@@H](CC(C)C)C(=O)N[C@H](C(=O)N[C@@H](Cc1ccc(O)cc1)C(=O)N[C@@H](C)C(=O)N[C@@H](Cc1c[nH]c2ccccc12)C(=O)N[C@@H](Cc1cnc[nH]1)C(=O)N[C@H](C(=O)N[C@@H](CO)C(=O)N[C@@H](Cc1ccccc1)C(=O)N[C@@H](CCCCN)C(=O)N[C@@H](C)C(=O)N[C@@H](CC(C)C)C(=O)NCC(=O)N[C@H](C(=O)N[C@H](C(=O)N[C@@H](Cc1ccc(O)cc1)C(=O)N[C@@H](CCC(N)=O)C(=O)N1CCC[C@H]1C(=O)N[C@@H](CC(C)C)C(=O)N[C@@H](CO)C(=O)NCC(=O)N[C@@H](CCCCN)C(=O)N[C@H](C(=O)N[C@@H](CO)C(=O)N[C@@H](Cc1ccc(O)cc1)C(=O)O)[C@@H](C)O)[C@@H](C)O)[C@@H](C)O)[C@@H](C)O)[C@@H](C)O (Palmitoyl-LTYAWHTSFKALGTTYQPLSGKTSY-OH),450
7,CCCCCCCCCCCCCCCC(=O)NCCCC[C@H](NC(=O)[C@H](CCCNC(=N)N)NC(=O)[C@H](CC(C)C)NC(=O)[C@H](CCSC)NC(=O)[C@@H](NC(=O)[C@H](CCC(=O)O)NC(=O)[C@H](CC(N)=O)NC(=O)[C@@H](NC(=O)[C@H](CCCCN)NC(=O)[C@H](CO)NC(=O)[C@H](C)NC(=O)[C@H](C)NC(=O)[C@H](CCCCN)NC(=O)[C@H](CCC(=O)O)NC(=O)[C@H](CO)NC(=O)[C@H](CC(C)C)NC(=O)[C@H](CC(C)C)NC(=O)CNC(=O)[C@@H]1CCCN1C(=O)[C@H](Cc1c[nH]cn1)NC(=O)[C@H](CC(N)=O)NC(=O)[C@H](CO)NC(=O)[C@H](CCCCN)NC(=O)[C@@H](NC(=O)[C@H](CO)NC(=O)[C@H](Cc1ccccc1)NC(=O)[C@H](CC(C)C)NC(C)=O)[C@@H](C)CC)[C@@H](C)CC)[C@@H](C)O)C(=O)O (Ac-LFSIKSNHPGLLSEKAASKINETMLRK(Palmitoyl)-OH),950
8,CCCCCCCCCCCCCCCC(=O)N[C@@H](CC(C)C)C(=O)N[C@H](C(=O)N[C@@H](Cc1ccc(O)cc1)C(=O)N[C@@H](C)C(=O)N[C@@H](Cc1c[nH]c2ccccc12)C(=O)N[C@@H](Cc1cnc[nH]1)C(=O)N[C@H](C(=O)N[C@@H](CO)C(=O)N[C@@H](Cc1ccccc1)C(=O)N[C@@H](CCCCN)C(=O)N[C@@H](C)C(=O)N[C@@H](CC(C)C)C(=O)O)[C@@H](C)O)[C@@H](C)O (Palmitoyl-LTYAWHTSFKAL-OH),80
9,CCCCCCCCCCCCCC(=O)N[C@@H](CC(C)C)C(=O)N[C@H](C(=O)N[C@@H](Cc1ccc(O)cc1)C(=O)N[C@@H](C)C(=O)N[C@@H](Cc1c[nH]c2ccccc12)C(=O)N[C@@H](Cc1cnc[nH]1)C(=O)N[C@H](C(=O)N[C@@H](CO)C(=O)N[C@@H](Cc1ccccc1)C(=O)N[C@@H](CCCCN)C(=O)N[C@@H](C)C(=O)N[C@@H](CC(C)C)C(=O)O)[C@@H](C)O)[C@@H](C)O (Myristoyl-LTYAWHTSFKAL-OH),200
10,CCCCCCCCCCCCCCCC(=O)NCCCC[C@H](NC(=O)[C@H](Cc1ccc(O)cc1)NC(=O)[C@H](CO)NC(=O)[C@@H](NC(=O)[C@H](CCCCN)NC(=O)CNC(=O)[C@H](CO)NC(=O)[C@H](CC(C)C)NC(=O)[C@@H]1CCCN1C(=O)[C@H](CCC(N)=O)NC(=O)[C@H](Cc1ccc(O)cc1)NC(=O)[C@@H](NC(=O)[C@@H](NC(=O)CNC(=O)[C@H](CC(C)C)NC(=O)[C@H](C)NC(=O)[C@H](CCCCN)NC(=O)[C@H](Cc1ccccc1)NC(=O)[C@H](CO)NC(=O)[C@@H](NC(=O)[C@H](Cc1cnc[nH]1)NC(=O)[C@H](Cc1c[nH]c2ccccc12)NC(=O)[C@H](C)NC(=O)[C@H](Cc1ccc(O)cc1)NC(=O)[C@@H](NC(=O)[C@H](CC(C)C)NC(C)=O)[C@@H](C)O)[C@@H](C)O)[C@@H](C)O)[C@@H](C)O)[C@@H](C)O)C(=O)O (Ac-LTYAWHTSFKALGTTYQPLSGKTSYK(Palmitoyl)-OH),1000

# Same assay, conditions: sk-mel-2
row,Molecule,IC50 [nM]
1,CCCCCCCCCCCCCCCC(=O)NCCCC[C@H](NC(=O)[C@H](CCCNC(=N)N)NC(=O)[C@H](CC(C)C)NC(=O)[C@H](CCSC)NC(=O)[C@@H](NC(=O)[C@H](CCC(=O)O)NC(=O)[C@H](CC(N)=O)NC(=O)[C@@H](NC(=O)[C@H](CCCCN)NC(=O)[C@H](CO)NC(=O)[C@H](C)NC(=O)[C@H](C)NC(=O)[C@H](CCCCN)NC(=O)[C@H](CCC(=O)O)NC(=O)[C@H](CO)NC(=O)[C@H](CC(C)C)NC(=O)[C@H](CC(C)C)NC(C)=O)[C@@H](C)CC)[C@@H](C)O)C(=O)O (stereo in doubt; form 1),800
